ChEMBL document CHEMBL1772984, “Inhibitor selectivity of a new class of oseltamivir analogs against viral neuraminidase over human neuraminidase enzymes” (Bioorg Med Chem, 2011)
Active and inactive are the calls of the source. The calls are words filed in the database; no cut-off is given here.

Experiments:
[1] = Inhibition of viral Neuraminidase
[2] = molecular target: T1, Sialidase-3 (Homo sapiens) (UniProt Q9UQ49); assay: (§1) Inhibition of human NEU3 using 4MU-NA as substrate after 1 hr by fluorescence assay
T1 sequence (whole entry): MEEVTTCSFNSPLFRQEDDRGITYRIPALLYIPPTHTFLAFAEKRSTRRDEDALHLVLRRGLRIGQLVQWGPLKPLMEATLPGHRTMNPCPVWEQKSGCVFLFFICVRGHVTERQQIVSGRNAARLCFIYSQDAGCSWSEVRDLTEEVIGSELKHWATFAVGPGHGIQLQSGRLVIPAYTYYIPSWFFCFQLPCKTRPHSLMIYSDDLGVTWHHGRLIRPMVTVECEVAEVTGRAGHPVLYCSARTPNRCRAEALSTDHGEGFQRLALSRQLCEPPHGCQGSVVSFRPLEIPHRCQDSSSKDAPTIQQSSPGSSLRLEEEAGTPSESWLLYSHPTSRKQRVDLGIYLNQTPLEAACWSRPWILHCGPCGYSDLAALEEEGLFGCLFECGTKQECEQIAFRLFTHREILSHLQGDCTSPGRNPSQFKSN
Procedure, shortened: (§2)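 Recombinant human NEU3 was used as an N-terminal MBP fusion, expressed in E. coli. Enzyme (0.1 mg/mL before mixing) was preincubated with inhibitor (eight serial-dilution concentrations, five replicates) for 30 min at 37 °C. 4MU-NA was then added from a 1 mM stock in 0.1 M sodium acetate pH 5.0 and incubated 1 h.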

Sialidase-3 = molecular target: T2, Sialidase-3 (Homo sapiens, UniProt Q9UQ49); assay: as §1; procedure, shortened: as §2
T2 sequence (Q9UQ49 whole entry): T1 sequence (whole entry)

Sialidase-4 = molecular target: T3, Sialidase-4 (Homo sapiens, UniProt Q8WWR8); assay: (§3) Inhibition of human NEU4 using 4MU-NA as substrate after 1 hr by fluorescence assay
T3 sequence (Q8WWR8 whole entry): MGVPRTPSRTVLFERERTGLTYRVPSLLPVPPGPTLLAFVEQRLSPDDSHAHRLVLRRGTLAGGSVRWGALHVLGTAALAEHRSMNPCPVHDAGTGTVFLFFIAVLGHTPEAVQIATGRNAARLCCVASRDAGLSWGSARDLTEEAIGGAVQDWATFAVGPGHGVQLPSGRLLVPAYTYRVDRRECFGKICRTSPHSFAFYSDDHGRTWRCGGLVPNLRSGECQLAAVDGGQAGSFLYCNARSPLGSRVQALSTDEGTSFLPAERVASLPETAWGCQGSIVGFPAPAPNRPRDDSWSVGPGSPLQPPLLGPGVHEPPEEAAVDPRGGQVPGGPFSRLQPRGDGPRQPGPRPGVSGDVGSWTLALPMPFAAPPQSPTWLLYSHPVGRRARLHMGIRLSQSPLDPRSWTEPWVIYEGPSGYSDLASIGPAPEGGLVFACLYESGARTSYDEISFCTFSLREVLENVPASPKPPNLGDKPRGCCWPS
Procedure, shortened: (§4)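 Recombinant human NEU4 was used as a GST fusion, expressed in E. coli BL21(DE3) pLysS and glutathione-agarose purified. Enzyme (0.1 mg/mL before mixing) was preincubated 30 min at 37 °C with inhibitor (eight serial-dilution concentrations, five replicates). 4MU-NA was added from a 1 mM stock in 0.1 M sodium acetate pH 4.5 for 1 h.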

[3] = molecular target: T4, Sialidase-4 (Homo sapiens) (UniProt Q8WWR8); assay: as §3; procedure, shortened: as §4
T4 sequence (whole entry): T3 sequence (Q8WWR8 whole entry)

Ki [1] [µM] | inhibition [2] | IC50 (Sialidase-3) [µM] | IC50 (Sialidase-4) [µM] | inhibition [3] | Compound
0.072 |  |  |  |  | CCC(CC)O[C@@H]1CC(C(=O)O)=C[C@H](n2cc(C(O)CC)nn2)[C@H]1NC(C)=O (some centres undefined)
 | inactive | > 1000 | > 1000 | inactive | CCC(CC)O[C@@H]1CC(C(=O)O)=C[C@H](n2cc(C(C)(C)O)nn2)[C@H]1NC(C)=O
 |  | > 1000 | > 1000 |  | CCC(CC)O[C@@H]1CC(C(=O)O)=C[C@H](N)[C@H]1NC(C)=O
 | inactive |  |  | inactive | CCC(CC)O[C@@H]1CC(C(=O)O)=C[C@H](n2cc(CCc3ccccc3)nn2)[C@H]1NC(C)=O
 |  | 350 | 800 |  | CCC(CC)O[C@@H]1CC(C(=O)O)=C[C@H](n2cc([C@]3(O)CC[C@H]4[C@@H]5CCc6cc(O)ccc6[C@H]5CC[C@@]43C)nn2)[C@H]1NC(C)=O
 |  |  | > 1000 | inactive | CCC(CC)O[C@@H]1CC(C(=O)O)C=C(n2cc(C(C)(C)O)nn2)[C@H]1NC(C)=O (some centres undefined)
 |  | 30 |  |  | CC(=O)N[C@H]1[C@H]([C@H](O)[C@H](O)CO)OC(C(=O)O)=C[C@@H]1O [NEU5AC2EN]
